Assay results as given in ChEMBL document CHEMBL1155457, “Discovery of the dual orexin receptor antagonist [(7R)-4-(5-chloro-1,3-benzoxazol-2-yl)-7-methyl-1,4-diazepan-1-yl][5-methyl-2-(2H-1,2,3-triazol-2-yl)phenyl]methanone (MK-4305) for the treatment of insomnia” (J Med Chem, 2010).
Activity calls are given as the source filed them. The calls are words filed in the database; no cut-off is given here.

How the values were obtained:
[1] = Lipophilicity, log P of the compound; type: physicochemical; conditions: octanol/water
[2] = test system: Rattus norvegicus; experiment: Antiinsomnic activity in Sprague-Dawley rat assessed as decrease in active wake duration at 30 mg/kg/day, po measured with 3 to 4 hrs post last dose; type: functional, organism-based
Procedure, shortened: (§1)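 Telemetry-implanted rats with ECoG and EMG electrodes placed under isoflurane, recovered at least two weeks, 12 h light:dark cycle. 30 mg/kg free base suspended in 20% aqueous TPGS given by oral gavage 5 h into the active phase. Crossover design with four rats, one week on drug and one on vehicle. Automated staging in 30 min bins, averaged over seven nights, mixed ANOVA.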

[3] = test system: Rattus norvegicus; experiment: Antiinsomnic activity in Sprague-Dawley rat assessed as increase in rapid-eye movement at 30 mg/kg/day, po measured with 3 to 4 hrs post last dose; type: functional, organism-based; procedure, shortened: as §1
[4] = test system: Rattus norvegicus; experiment: Antiinsomnic activity in Sprague-Dawley rat assessed as increase in delta sleep duration at 30 mg/kg/day, po measured with 3 to 4 hrs post last dose; type: functional, organism-based; procedure, shortened: as §1
[5] = test system: Rattus norvegicus; experiment: Antiinsomnic activity in Sprague-Dawley rat assessed as decrease in light sleep duration at 30 mg/kg/day, po measured with 3 to 4 hrs post last dose; type: functional, organism-based; procedure, shortened: as §1
[6] = Cmax in Sprague-Dawley rat CSF at 30 mg/kg/day, po; type: ADME, organism-based, Cerebrospinal fluid; set-up: dose 30 mg/kg/day, route oral
[7] = Drug level in Sprague-Dawley rat CSF at 30 mg/kg/day, po; type: ADME, organism-based, Cerebrospinal fluid; set-up: route oral; conditions: in vivo, read-out: Drug uptake
[8] = test system: Rattus norvegicus; experiment: In vivo occupancy of human OX2R ubiquitously overexpressed in iv dosed transgenic rat after 30 mins; type: functional
Procedure, shortened: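 Transgenic human OX2R rats were infused IV over 30 min at 0.1-2.0 mg/kg in 25% hydroxypropyl-β-cyclodextrin, then sacrificed. Brain homogenate at 10 mg tissue/mL was incubated with 200 pM radioligand at room temperature and filtered at 2-15 min. Nonspecific binding was set with 1 μM unlabeled DORA. Occupancy = (1 - slope_drug/slope_vehicle) × 100; Occ90 came from nonlinear fit.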

[9] = Drug level in human OX2R overexpressing transgenic rat plasma at 1.34 mg/kg, iv after 30 mins; type: ADME, organism-based; set-up: dose 1.34 mg/kg, route intravenous; conditions: read-out: Drug uptake
Procedure, shortened: (§2)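 Transgenic rats expressing human OX2R received a 30 min IV infusion, 0.1-2.0 mg/kg, in 25% hydroxypropyl-β-cyclodextrin. They were then sacrificed, and brain, plasma and CSF were frozen. Drug levels were measured by LCMS.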

[10] = Drug level in human OX2R overexpressing transgenic rat brain at 1.34 mg/kg, iv after 30 mins; type: ADME, organism-based; set-up: dose 1.34 mg/kg, route intravenous; conditions: read-out: Drug uptake; procedure, shortened: as §2
[11] = Drug level in human OX2R overexpressing transgenic rat CSF at 1.34 mg/kg, iv after 30 mins; type: ADME, organism-based, Cerebrospinal fluid; set-up: dose 1.34 mg/kg, route intravenous; conditions: read-out: Drug uptake; procedure, shortened: as §2
[12] = test system: Rattus norvegicus; experiment: In vivo occupancy of human OX2R ubiquitously overexpressed in transgenic rat at 30 mg/kg/day, iv after 30 mins; type: functional
[13] = Thermal stability of the compound; type: physicochemical
[14] = Chemical stability in pH-dependent solution; type: physicochemical
[15] = Aqueous solubility of the compound; type: physicochemical; conditions: buffer
[16] = Genotoxicity in Salmonella Typhimurium by Ames test; type: toxicity; conditions: salmonella enterica subsp. enterica serovar typhimurium
[17] = species on record: Canis familiaris; experiment: Cardiotoxicity in dog; type: toxicity, organism-based, Canis lupus familiaris; conditions: in vivo
[18] = Plasma protein binding in rat; type: ADME, cell-free; conditions: read-out: PPB
[19] = Plasma protein binding in human; type: ADME, cell-free; conditions: read-out: PPB
[20] = test system: Rattus norvegicus; experiment: Clearance in rat at 2 mg/kg, iv; type: ADME, organism-based; set-up: dose 2 mg/kg, route intravenous; conditions: in vivo
Procedure, shortened: (§3)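 IV PK in DMSO vehicle: rat at 2 mg/kg, dog at 0.5 mg/kg. Clearance, Vd_ss and terminal half-life were derived from plasma levels.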

[21] = Volume of distribution at steady state in rat at 2 mg/kg, iv; type: ADME, organism-based; set-up: dose 2 mg/kg, route intravenous; conditions: in vivo, read-out: Vdss; procedure, shortened: as §3
[22] = Terminal half life in rat at 2 mg/kg, iv; type: ADME, organism-based; set-up: dose 2 mg/kg, route intravenous; conditions: in vivo, read-out: beta t1/2 (converted); procedure, shortened: as §3
[23] = Clearance in dog at 0.5 mg/kg, iv; type: ADME, organism-based, Canis lupus familiaris; set-up: dose 0.5 mg/kg, route intravenous; conditions: in vivo
Procedure, shortened: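 Dogs received an IV dose with DMSO as vehicle (n = 3). Clearance was derived from plasma pharmacokinetics.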

[24] = Volume of distribution at steady state in dog at 0.5 mg/kg, iv; type: ADME, organism-based, Canis lupus familiaris; set-up: dose 0.5 mg/kg, route intravenous; conditions: in vivo, read-out: Vdss; procedure, shortened: as §3
[25] = Terminal half life in dog at 0.5 mg/kg, iv; type: ADME, organism-based, Canis lupus familiaris; set-up: dose 0.5 mg/kg, route intravenous; conditions: in vivo, read-out: beta t1/2 (converted); procedure, shortened: as §3
[26] = AUC in dog at 3 mg/kg, po; type: ADME, organism-based, Canis lupus familiaris; set-up: dose 3 mg/kg, route oral; conditions: plasma
[27] = Cmax in dog at 3 mg/kg, po; type: ADME, organism-based, Canis lupus familiaris; set-up: dose 3 mg/kg, route oral; conditions: in vivo
[28] = Oral bioavailability in dog at 3 mg/kg; type: ADME, organism-based, Canis lupus familiaris; conditions: in vivo
[29] = Tmax in dog at 3 mg/kg, po; type: ADME, organism-based, Canis lupus familiaris; set-up: dose 3 mg/kg, route oral; conditions: in vivo
[30] = AUC in rat at 10 mg/kg, po; type: ADME, organism-based; set-up: dose 10 mg/kg, route oral; conditions: plasma
[31] = Cmax in rat at 10 mg/kg, po; type: ADME, organism-based; set-up: dose 10 mg/kg, route oral; conditions: in vivo
[32] = Tmax in rat at 10 mg/kg, po; type: ADME, organism-based; set-up: dose 10 mg/kg, route oral; conditions: in vivo
[33] = Oral bioavailability in rat at 10 mg/kg; type: ADME, organism-based; conditions: in vivo

For Cc1ccc(-n2nccn2)c(C(=O)N2CCN(c3nc4cc(Cl)ccc4o3)CC[C@H]2C)c1 [SUVOREXANT], the logP [1] was 3.6, the Activity [2] was “Active” and the Activity [3] was “Active”. For the same molecule, the Activity [4] was “Active”, the Activity [5] was “Active” and the Cmax [6] was 2100 nM. For the same molecule, the concentration [7] was 21 nM, the Activity [8] was 1.34 mg/kg and the concentration at 0.5 h [9] was 1070 nM. For the same molecule, the concentration at 0.5 h [10] was 1180 nM, the concentration at 0.5 h [11] was 13 nM and the Activity [12] was >90%. The Stability [13] was “Stable”, the Stability [14] was “Stable” and the solubility [15] was “Soluble”. The Activity [16] was “Non-toxic”, the Activity [17] was “Non-toxic” and the fraction unbound [18] was 0.01. For the same molecule, the fraction unbound [19] was 0.01, the clearance [20] was 44 mL/min/kg and the Vd [21] was 2.6 L/kg. The half-life [22] was 36 min, the clearance [23] was 4 mL/min/kg and the Vd [24] was 0.8 L/kg. It also gave a half-life [25] of 198 min, an AUC [26] of 16.9 µM·h and a Cmax [27] of 3200 nM. It also gave a bioavailability [28] of 56%, a Tmax [29] of 30 min and an AUC [30] of 1.7 µM·h. The Cmax [31] was 480 nM, the Tmax [32] was 30 min and the bioavailability [33] was 19%.
